Measured values as given in ChEMBL document CHEMBL4665862, “Synthesis and biological activity of C-7, C-9 and C-10 modified taxane analogues from 1-deoxybaccatin VI” (Bioorg Med Chem, 2020).
pIC50: −log10 of the molar value.

Assays:
[1] = Potency index, ratio of paclitaxel IC50 to compound IC50 for cytotoxicity against drug-resistant human A549/T cells assessed as reduction in cell viability incubated for 72 hrs by CCK-8 assay; format: functional
MDA-MB-231 = test: Cytotoxicity against human MDA-MB-231 cells assessed as reduction in cell viability incubated for 72 hrs by CCK-8 assay; format: functional, cell-based; details: MDA-MB-231, 72 h
In short: (§1)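 Exponentially growing human tumour cells were exposed for 72 h to compounds formulated in DMSO solution. Cell survival was read by the CCK-8 method, and IC50 values were taken from the dose–response curves.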

[2] = Cytotoxicity against human drug-resistant A549/T cells assessed as reduction in cell viability incubated for 72 hrs by CCK-8 assay; format: functional, cell-based; details: A549, 72 h; in short: as §1
A549 = test: Cytotoxicity against human A549 cells assessed as reduction in cell viability incubated for 72 hrs by CCK-8 assay; format: functional, cell-based; details: A549, 72 h; in short: as §1

Compound | Ratio [1] | pIC50 (MDA-MB-231) | pIC50 [2] | pIC50 (A549)
CC(=O)O[C@H]1C[C@H]2OC[C@@]2(OC(C)=O)[C@H]2[C@H](OC(=O)c3ccccc3)C3C[C@H](OC(=O)[C@H](O)[C@@H](NC(=O)c4ccccc4)c4ccccc4)C(C)=C([C@H]4OC(=O)O[C@@H]4[C@]12C)C3(C)C (some centres undefined) | 7 | 6.91 | 6.64 | 7.66
CC(=O)O[C@H]1C(=O)[C@@]2(C)[C@H]([C@H](OC(=O)c3ccccc3)[C@]3(O)C[C@H](OC(=O)[C@H](O)[C@@H](NC(=O)c4ccccc4)c4ccccc4)C(C)=C1C3(C)C)[C@]1(OC(C)=O)CO[C@@H]1C[C@@H]2O [PACLITAXEL] |  | 7.70 | 5.80 | 7.89
CC(=O)O[C@H]1C[C@H]2OC[C@@]2(OC(C)=O)[C@H]2[C@H](OC(=O)c3ccccc3)C3C[C@H](OC(=O)[C@H](O)[C@@H](NC(=O)c4cccc(Br)c4)c4ccccc4)C(C)=C([C@H]4OC(=O)O[C@@H]4[C@]12C)C3(C)C (some centres undefined) |  | 5.70 | 5.54 | 6.48
COc1cccc(C(=O)N[C@@H](c2ccccc2)[C@@H](O)C(=O)O[C@H]2CC3[C@@H](OC(=O)c4ccccc4)[C@@H]4[C@]5(OC(C)=O)CO[C@@H]5C[C@H](OC(C)=O)[C@@]4(C)[C@H]4OC(=O)O[C@@H]4C(=C2C)C3(C)C)c1 (some centres undefined) |  | 7.17 | 5.52 | 7.16
CC(=O)O[C@H]1C[C@H]2OC[C@@]2(OC(C)=O)[C@H]2[C@H](OC(=O)c3ccccc3)C3C[C@H](OC(=O)[C@H](O)[C@@H](NC(=O)c4ccccc4F)c4ccccc4)C(C)=C([C@H]4OC(=O)O[C@@H]4[C@]12C)C3(C)C (some centres undefined) |  | 6.74 | 5.31 | 6.94
CC(=O)O[C@H]1C[C@H]2OC[C@@]2(OC(C)=O)[C@H]2[C@H](OC(=O)c3ccccc3)C3C[C@H](OC(=O)[C@H](O)[C@@H](NC(=O)c4ccc(F)cc4)c4ccccc4)C(C)=C([C@H]4OC(=O)O[C@@H]4[C@]12C)C3(C)C (some centres undefined) |  | 6.68 | 5.99 | 6.88
CC(=O)O[C@H]1C[C@H]2OC[C@@]2(OC(C)=O)[C@H]2[C@H](OC(=O)c3ccccc3)C3C[C@H](OC(=O)[C@H](O)[C@@H](NC(=O)c4ccc(C)cc4)c4ccccc4)C(C)=C([C@H]4OC(=O)O[C@@H]4[C@]12C)C3(C)C (some centres undefined) | 7 | 6.92 | 6.64 | 7.21
CC(=O)O[C@H]1C[C@H]2OC[C@@]2(OC(C)=O)[C@H]2[C@H](OC(=O)c3ccccc3)C3C[C@H](OC(=O)[C@H](O)[C@@H](NC(=O)c4cccc(F)c4)c4ccccc4)C(C)=C([C@H]4OC(=O)O[C@@H]4[C@]12C)C3(C)C (some centres undefined) |  | 6.74 | 5.63 | 7.17
CC(=O)O[C@H]1C[C@H]2OC[C@@]2(OC(C)=O)[C@H]2[C@H](OC(=O)c3ccccc3)C3C[C@H](OC(=O)[C@H](O)[C@@H](NC(=O)c4ccc(F)c(F)c4)c4ccccc4)C(C)=C([C@H]4OC(=O)O[C@@H]4[C@]12C)C3(C)C (some centres undefined) |  | 5.71 | 5.54 | 6.39
